Experimental data gathered from unrelated publications.
Each line is one published result; the experiments were not run side by side.
Target: Mitogen-activated protein kinase 9 (MAPK9, Homo sapiens, UniProt P45984)

| Compound | read-out | action | method | tested at | quantity | value |
| --- | --- | --- | --- | --- | --- | --- |
| Cc1ccc(NC(=O)c2ccnc(C(F)(F)F)c2)cc1-c1cc(OCCO)nc(N2CCOCC2)c1 | binding | – | competition with immobilised ligand | 1 µM | remaining binding | 83% |
| COc1ccc2oc(-c3ccc4nc(N)oc4c3)c/c(=N\c3ccccc3NC(=O)CCN)c2c1 | binding | – | – | 1 µM | remaining binding | 98% |
| N#Cc1ccc(NC(=O)Nc2ccccc2)cc1 | cell-free assay | – | competition with immobilised ligand | 25 µM | remaining binding | 100% |
| C1=C/COCc2cc(ccc2OCCN2CCCC2)Nc2nccc(n2)-c2cccc(c2)COC/1 | cell-free assay | – | – | 0.1 µM | remaining signal | 47% |
| C=CC(=O)N1CCC[C@@H](n2nc(-c3ccc(Oc4ccccc4)cc3)c3c(N)ncnc32)C1 | enzyme activity | inhibitor | – | 1 µM | inhibition | 21% |
| C#Cc1cnc(Nc2ccnc(CO)c2)nc1Nc1ccccc1S(C)(=O)=NC#N (stereo not drawn) | cell-free assay | – | – | 1 µM | remaining signal | 58% |
| C[C@H]1CC[C@H](n2c3cnccc3c3cnc(Nc4ccc5c(n4)CCN(C(=O)CO)C5)nc32)CC1 | binding | – | competition with immobilised ligand | 1 µM | remaining binding | 2.6% |
| CCCCC(=O)Nc1ccc(-c2ccc3ncn(CCC)c(=O)c3c2)cn1 | binding | – | competition with immobilised ligand | 0.5 µM | remaining binding | 68% |
| C=CC(=O)N1CCC([C@@H]2CCNc3c(C(N)=O)c(-c4ccc(Oc5ccccc5)cc4)nn32)CC1 | enzyme activity | inhibitor | – | 1 µM | inhibition | 0% |
